Compound activity: PubChem BioAssay, several laboratories
Most compounds without a hit are left out; they make up all but 0.94% or so of the library.
Arr AP2 block: blocks beta-arrestin peptide binding to AP2 adaptin. hit rate 0.31% among 340,000. FITC-arrestin peptide / GST-AP2 beads, flow cytometry; AP2 beta2 appendage carries R879A mutation. inhibition, % at 10 µM. AID 504490;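 active means inhibition above a set limit, near 3 SD of compounds lacking own fluorescence, cut at about 54% in these data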;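 further: plate controls were DMSO wells for no effect and 5 µM unlabelled arrestin peptide for full effect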
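System: GST-AP2 R879A bound to glutathione beads, E. coli-expressed. Also added: 50 nM FITC-arrestin peptide. Schedule: compound with beads 12 min RT, then probe 1 h RT. Signal: bead flow cytometry, FITC channel. Read-out basis: percent response.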
GC-B act: GC-B (human) receptor activation; activation, % at 10 µM; hit rate 0.11% among 370,000; HEK293-GC-B cells, CNP EC30, cGMP TR-FRET; 0% at EC30 CNP, 100% saturating CNP; P20594; AID 1920062;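 active means activation at 10 µM reaching about 35% in either raw or pattern-adjusted values, limit read from the data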
GC-A act: GC-A (human) enzyme activation | HEK293 GC-A cells, cGMP TR-FRET, EC30 ANP; 0% at EC30 ANP, 100% saturating ANP | hit rate 0.14% among 370,000 | activation, % at 10 µM; in the data active means activation above about 40%
Target sequence (P16066 whole entry, looked up): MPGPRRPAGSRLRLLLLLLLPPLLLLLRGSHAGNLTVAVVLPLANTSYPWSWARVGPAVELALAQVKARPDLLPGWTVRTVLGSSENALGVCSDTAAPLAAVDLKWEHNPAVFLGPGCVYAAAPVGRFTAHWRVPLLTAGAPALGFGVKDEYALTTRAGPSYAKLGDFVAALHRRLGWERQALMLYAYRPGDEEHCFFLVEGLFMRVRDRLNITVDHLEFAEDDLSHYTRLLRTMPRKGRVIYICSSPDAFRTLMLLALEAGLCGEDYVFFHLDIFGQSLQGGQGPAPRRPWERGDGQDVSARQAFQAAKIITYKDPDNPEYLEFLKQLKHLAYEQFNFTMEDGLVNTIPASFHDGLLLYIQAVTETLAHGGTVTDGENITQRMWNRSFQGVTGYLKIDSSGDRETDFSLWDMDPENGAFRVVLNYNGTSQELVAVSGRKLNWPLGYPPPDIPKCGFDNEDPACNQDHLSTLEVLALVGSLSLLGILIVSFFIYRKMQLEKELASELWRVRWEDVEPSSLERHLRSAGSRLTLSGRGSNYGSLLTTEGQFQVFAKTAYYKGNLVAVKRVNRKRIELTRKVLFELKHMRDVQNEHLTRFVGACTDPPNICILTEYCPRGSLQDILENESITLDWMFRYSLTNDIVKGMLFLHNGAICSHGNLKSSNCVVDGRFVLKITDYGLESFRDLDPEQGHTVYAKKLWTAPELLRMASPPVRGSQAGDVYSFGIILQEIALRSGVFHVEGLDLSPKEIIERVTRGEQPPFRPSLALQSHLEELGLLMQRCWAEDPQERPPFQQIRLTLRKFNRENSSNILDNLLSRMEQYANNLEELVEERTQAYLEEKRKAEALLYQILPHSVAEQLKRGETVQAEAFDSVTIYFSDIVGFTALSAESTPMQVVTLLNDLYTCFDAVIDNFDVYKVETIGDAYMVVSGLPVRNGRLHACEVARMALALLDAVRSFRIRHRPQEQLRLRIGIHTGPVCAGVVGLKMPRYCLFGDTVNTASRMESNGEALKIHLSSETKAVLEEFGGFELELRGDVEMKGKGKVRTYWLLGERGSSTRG
GalR3 antag: human GalR3 antagonism. O60755. HEK293 GalR3-CNG cAMP membrane potential fluorescence; galR3 body fused to GalR1 C-terminus. inhibition, % at 3 µM. hit rate 0.44% among 360,000. AID 651719;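 active means inhibition above the screen-wide average plus 3 SD, cut at about 13% in these data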;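 further: forskolin and galanin both at EC90 stimulate the cells; cAMP rise reported by CNG channel membrane potential dye signal; 0% = forskolin plus galanin with DMSO and 100% = forskolin alone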
GalR3 antag conf: GalR3 (human) antagonism, confirmation; shares compounds with GalR3 antag; HEK293 GalR3 CNG cAMP biosensor, membrane potential fluorescence; galR3 fused to GalR1 carboxy tail; challenged with forskolin and galanin at EC90; hit rate 59% among 1,600; AID 652245; inhibition, % at 3 µM;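 active means inhibition above the primary screen's cutoff, the mean inhibition of all screened compounds plus 3 SD, cut at about 13% in these data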;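 further: 0% = forskolin plus galanin and 100% = forskolin alone with DMSO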
HEK-CNG parental: acts as nonspecific agonist in parental HEK-CNG cells; activation, % at 3 µM; HEK293-CNG parental cells, cAMP membrane potential fluorescence; normalised: DMSO wells 0%, forskolin wells 100%; hit rate 10% among 1,600; shares compounds with GalR3 antag; AID 652268; in the data active means activation above about 1.3%
* marks the source's active call; other numbers are inactive results.

`O=C(Nc1ccc2c(c1)OCCO2)NC1CCCCC1` gave Arr AP2 block -2.1, GC-B act -0.9, GC-A act 11.4, GalR3 antag conf -0.4 and HEK-CNG parental 0.5.
Screening Clc1cccc(CN2CCN(c3ncc(Cc4ccccc4)cn3)CC2)c1Cl returned GC-B act 4.0, GC-A act -0.5, GalR3 antag 55.0*, GalR3 antag conf 105.6* and HEK-CNG parental -0.5.
`CCOc1cc2c(cc1OC)C(NC(=O)C(F)(F)F)CC2=O` (centres undefined) gave Arr AP2 block 1.2, GC-B act 5.0, GC-A act -1.8 and GalR3 antag -4.8.
For Nc1ncnc2c1ncn2[C@@H]1O[C@H](C(=O)N[C@@H](CCc2ccccc2)C(=O)O)[C@@H](O)[C@H]1O the results were GC-B act 1.9, GC-A act 6.2 and GalR3 antag -7.9.
For COc1ccc(C2O[C@@H](C)[C@@H]3C(=O)N4CCc5c([nH]c6ccccc56)[C@@H]4C[C@@H]3N2C)cc1 (some centres undefined) the results were GC-B act 2.3, GC-A act -0.6 and GalR3 antag -1.8.
COc1cc(CSc2nnnn2-c2ccc(C)cc2)cc(OC)c1OC was read as Arr AP2 block 22.2, GC-B act -0.9, GC-A act -2.3, GalR3 antag 95.6*, GalR3 antag conf 97.7* and HEK-CNG parental 0.4.
Screening CCOc1ccc(-c2ccc(SCC)nn2)cc1 returned Arr AP2 block -8.4, GC-B act -0.6, GC-A act -0.5, GalR3 antag conf -5.3 and HEK-CNG parental -0.2.
`COc1ccc(C=NNC(=O)Cc2cc(=O)[nH][nH]2)c(OC)c1` gave GC-B act 2.8 and GC-A act 1.5.
`O=C(C(=O)c1cc(Br)ccc1O)c1cc(Br)ccc1O` gave Arr AP2 block 25.5, GC-B act 0.1, GC-A act 13.2, GalR3 antag 87.0*, GalR3 antag conf 43.7* and HEK-CNG parental 0.8.
Cc1ccccc1OCCCN1CCC(C(O)(c2ccccc2)c2ccccc2)CC1 was read as GC-B act -13.1, GC-A act -8.8 and GalR3 antag -9.6.
Screening Cc1nc2ccccc2n1Cc1ccc(Cl)cc1 returned Arr AP2 block -6.4, GC-B act -0.2, GC-A act 9.3, GalR3 antag 86.9*, GalR3 antag conf 108.5* and HEK-CNG parental -0.1.
CCOC(=O)N[C@H](C(=O)N1CCC[C@H]1C(=O)NC1CCCC1)c1ccccc1 was read as GC-B act -0.4, GC-A act -3.0 and GalR3 antag -8.0.
Screening Brc1ccc(OCCCN2CCOCC2)cc1 returned Arr AP2 block 2.5, GC-B act -1.1, GC-A act 5.0, GalR3 antag 16.4*, GalR3 antag conf -0.2 and HEK-CNG parental 0.4.
COc1ccc(CCNC(=O)c2csc3c2CCCC3)cc1OC was read as Arr AP2 block -38.5, GC-B act -1.5, GC-A act -1.9, GalR3 antag 12.6*, GalR3 antag conf 3.4 and HEK-CNG parental 0.1.
`C[C@H](NCCc1ccc(O)cc1)[C@H](O)c1ccc(O)cc1` gave Arr AP2 block -1.0, GC-B act 2.0, GC-A act 5.2, GalR3 antag 38.8*, GalR3 antag conf 62.4* and HEK-CNG parental 0.8.
Screening Cc1nc2sc(C(=O)c3ccccc3)c(N)c2c(C)c1C returned Arr AP2 block 1.8, GC-B act -4.9, GC-A act -1.5, GalR3 antag 13.1*, GalR3 antag conf 2.1 and HEK-CNG parental -0.3.
CCCCCCCCN1C(=O)[C@@H](CC(=O)N2CCCC2)C[C@@]2(C(=O)OC)C1=C[C@H](C1CCCC1)O[C@@H]2C was read as GC-B act 3.9, GC-A act -3.2 and GalR3 antag -7.2.
Screening COC(=O)c1cc2c(c3c4cc(C)ccc4n(S(=O)(=O)c4cccc(C)c4)c13)C(=O)N(Cc1ccc(C(F)(F)F)cc1)C2 returned GC-B act 3.8, GC-A act -2.5 and GalR3 antag -4.6.
Cn1cc(CC(=O)Nc2ccc(Nc3cccnc3)cc2)c2ccccc21 was read as GC-B act -8.2, GC-A act 1.8 and GalR3 antag -3.0.
Screening C#Cc1ccc([C@@H]2C=C(C(=O)Nc3ccccc3)O[C@H](OCC)[C@H]2CCCO)cc1 returned Arr AP2 block 3.3, GC-B act -0.4, GC-A act -0.5, GalR3 antag conf 4.2 and HEK-CNG parental -0.5.
For COc1cc2c(cc1NC(=O)CSCC(=O)O)oc1ccccc12 the results were Arr AP2 block -1.8, GC-B act -2.8, GC-A act 1.8 and GalR3 antag -2.3.
CCCc1cc(=O)n2nc(N3CCC(C(=O)N4CCN(c5ccc(OC)cc5)CC4)CC3)sc2n1 was read as Arr AP2 block -10.1, GC-B act 0.1, GC-A act 0.6, GalR3 antag 14.3*, GalR3 antag conf 104.2* and HEK-CNG parental -0.3.
For CCc1ccc(NC(=O)c2n[nH]c(=O)c3ccccc23)cc1 the results were Arr AP2 block -17.8, GC-B act -1.6, GC-A act 2.9, GalR3 antag 14.7*, GalR3 antag conf 3.6 and HEK-CNG parental 0.2.
`CC1(C)CC2CC(C)(CN2S(=O)(=O)c2ccc(C(=O)Nc3ccc(S(=O)(=O)N4CCOCC4)cc3)cc2)C1` (centres undefined) gave Arr AP2 block 9.3, GC-B act -0.3, GC-A act -0.9, GalR3 antag 87.4*, GalR3 antag conf 118.0* and HEK-CNG parental -2.5.
Cc1nc(-c2ccccc2)nc2sc(C(=O)c3ccc(F)cc3)c(N)c12 was read as Arr AP2 block 4.7, GC-B act -6.9, GC-A act 0.8 and GalR3 antag -1.4.
Screening COc1ccc(-c2cc(C(F)(F)F)n3ncc(C(=O)NCC4CCCO4)c3n2)cc1 (centres undefined) returned Arr AP2 block 6.3, GC-B act 15.1, GC-A act 15.1 and GalR3 antag -1.4.
`COCc1cc(N2CCN(C(=O)OC(C)(C)C)C[C@H]2C)ccc1N1CCS(=O)(=O)CC1` gave GC-B act 0.3, GC-A act -0.8 and GalR3 antag -8.7.
`N#Cc1c(N)nc(SCc2ccccn2)c(C#N)c1-c1cccs1` gave Arr AP2 block 9.9, GC-B act 3.6, GC-A act 9.9, GalR3 antag 74.8*, GalR3 antag conf 49.0* and HEK-CNG parental 2.5*.
COCc1cc(N2CCN(C(=O)OC(C)(C)C)C[C@H]2C)ccc1N1CC[C@@H](O)C1 was read as GC-B act -4.0, GC-A act -0.3 and GalR3 antag 4.9.
